Results gathered from unrelated publications.
Protocols differ between the studies behind these lines.
Target: Dual specificity tyrosine-phosphorylation-regulated kinase 1A (DYRK1A, Homo sapiens, UniProt Q13627)

Compound	assay	setting	endpoint	result
O=[N+]1C=CC(=C2C=CN([O-])C=C2)C=C1	enzyme activity, inhibitor, ADP detection	10 µM	inhibition	52.8%
C=CC(=O)N1CCC([C@@H]2CCNc3c(C(N)=O)c(-c4ccc(Oc5ccccc5)cc4)nn32)CC1	cell-free assay	1 µM	inhibition	3%
C=C(C)C1CCC(C)=C1COC(=O)c1cc([N+](=O)[O-])cc([N+](=O)[O-])c1 (stereo not shown)	enzyme activity, inhibitor, ADP detection	10 µM	inhibition	10.3%
CN1CCN(C(=O)c2ccc(NC(=O)Nc3ccc(N(C)c4ccnc(Nc5ccc(CS(C)(=O)=O)cc5)n4)cc3)cc2)CC1	binding	1 µM	remaining binding	62%
COc1ccc2oc(-c3ccc4nc(N)oc4c3)c/c(=N\c3ccccc3NC(=O)CCN)c2c1	binding, competition with immobilised ligand	1 µM	remaining binding	111%
CCCCC(=O)Nc1ccc(-c2ccc3ncn(CCC)c(=O)c3c2)cn1	binding, competition with immobilised ligand	0.5 µM	remaining binding	81%
CCOC(=O)c1c(NC(=O)CCC(=O)OC)sc2c1CCCC2	enzyme activity, inhibitor, ADP detection	10 µM	inhibition	18.3%
CC(C)S(=O)(=O)c1ccc2nccc(Nc3ccc4sc(C5CCCC5)nc4c3)c2c1	enzyme activity, inhibitor	1 µM	activity vs control	103%
C1=C/COCc2cc(ccc2OCCN2CCCC2)Nc2nccc(n2)-c2cccc(c2)COC/1	binding	0.1 µM	remaining binding	52%
C[C@H]1CC[C@H](n2c3cnccc3c3cnc(Nc4ccc5c(n4)CCN(C(=O)CO)C5)nc32)CC1	cell-free assay	1 µM	remaining signal	0%
CC(=O)ON=C1C=CC(=C(C#N)c2ccccc2)C=C1	enzyme activity, inhibitor, ADP detection	2 µM	activity vs control	99%
c1cnc(-c2nnc3sc(C45CC6CC(CC(C6)C4)C5)nn23)cn1	enzyme activity, inhibitor, ADP detection	10 µM	inhibition	8.44%
CC#CC(=O)N1CCC[C@H]1c1nc(-c2ccc(C(=O)Nc3ccccn3)cc2)c2c(N)nccn12	enzyme activity, inhibitor	1 µM	inhibition	3%
